# Screening data: PubChem, several laboratories
# NR2E3 ag-1: agonists of human nuclear receptor NR2E3; Q9Y5X4; AID 2300; inhibition of corepressor binding, % at 4.78 µM; 320,000 tested, 0.12% active; GST-NR2E3/biotin-RetCOR TR-FRET, 1536-well;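 active = percent inhibition above the cutoff of mean plus 3 SD of all tested compounds, set per screening campaign, cut at about 20% in these data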;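 note: 0% = DMSO wells and 100% = biotin wells as full block of FRET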
#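 System: GST-NR2E3 and biotin-RetCOR proteins; probe or stimulus: 7 nM biotin-RetCOR; doses: compound at 4.8 µM, single dose; schedule: Compound–protein incubation for 5 h at 4 °C; detection: time-resolved FRET; read-out: percent inhibition; controls: biotin wells as high control, 0.6% DMSO wells as low control; format: 1536-well plates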
# ADAM17 inh: inhibits human ADAM17. AID 720648. P78536. 370,000 tested, 0.83% active. recombinant ADAM17, EDANS/DABCYL FRET peptide cleavage. inhibition, % at 6.95 µM;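 active = inhibition above the mean of compounds lying between control limits plus 3 SD, set per campaign, cut at about 8.5% in these data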;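 note: 0% = DMSO-only wells as the low control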
# NR2E3 ag-2: human photoreceptor-specific nuclear receptor agonism. CHO-S Gal4-NCOR/VP16-NR2E3 two-hybrid, luciferase. inhibition of corepressor binding, % at 3.98 µM. 360,000 tested, 0.35% active;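 active = inhibition above the mean of all tested compounds plus 3 SD, cut at about 70% in these data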;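 note: 0% = DMSO with NR2E3 transfected cells and 100% = cells lacking NR2E3 construct; higher means lower luciferase signal from less NR2E3 corepressor binding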
# GASC-1 inh: blocks human GASC-1 demethylase activity; 330,000 tested, 0.069% active; AID 2099; Q9H3R0; GST-JMJD2C(1-420) H3K9me3 demethylation, DELFIA europium; inhibition, % at 2.35 µM;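 active = more than half of a compound's replicate wells show inhibition beyond 50%, single wells judged on their own value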;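 note: signal counts dimethyl H3K9 product captured on neutravidin plate; 0% = median of DMSO wells and 100% = 0.3 times that DMSO median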
# Target sequence (Q9H3R0 1-420 limits assumed): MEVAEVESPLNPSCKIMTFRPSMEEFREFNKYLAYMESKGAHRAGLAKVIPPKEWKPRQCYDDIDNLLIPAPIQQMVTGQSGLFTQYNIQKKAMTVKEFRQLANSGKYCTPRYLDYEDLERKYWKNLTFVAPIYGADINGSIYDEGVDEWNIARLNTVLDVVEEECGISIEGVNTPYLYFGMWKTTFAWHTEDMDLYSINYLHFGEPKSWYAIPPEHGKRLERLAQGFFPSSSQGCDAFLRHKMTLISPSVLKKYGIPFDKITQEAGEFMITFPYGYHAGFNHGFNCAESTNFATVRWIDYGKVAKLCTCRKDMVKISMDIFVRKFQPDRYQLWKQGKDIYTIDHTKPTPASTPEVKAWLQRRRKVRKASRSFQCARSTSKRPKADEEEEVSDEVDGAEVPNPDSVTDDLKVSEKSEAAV
# KLK7 zymogen act: activators of human kallikrein-7 zymogen; P49862; purified proKLK7, EDANS-DABCYL substrate fluorescence; 100% is mature enzyme control, 0% vehicle; activation, % at 7 µM; 370,000 tested, 0.9% active; AID 652039;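 active = activation above the mean of all tested compounds plus 3 SD, computed per campaign excluding outliers beyond control limits, cut at about 13% in these data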
# Target sequence (P49862 whole entry, looked up): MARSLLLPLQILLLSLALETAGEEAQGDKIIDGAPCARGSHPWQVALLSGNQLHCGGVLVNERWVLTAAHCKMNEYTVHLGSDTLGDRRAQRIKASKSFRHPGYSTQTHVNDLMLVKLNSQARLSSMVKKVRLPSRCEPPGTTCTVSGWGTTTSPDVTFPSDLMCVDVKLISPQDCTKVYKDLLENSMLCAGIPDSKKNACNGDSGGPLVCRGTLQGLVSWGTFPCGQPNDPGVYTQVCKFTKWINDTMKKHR
# ADAM10 inh: inhibitors of human ADAM10; O14672; AID 720582; recombinant ADAM10, EDANS/DABCYL FRET peptide cleavage, 3 h; inhibition, % at 7 µM; 370,000 tested, 0.62% active;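 active = inhibition above a per-campaign cutoff equal to the mean of compounds falling between control-based bounds plus 3 SD, cut at about 20% in these data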;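 note: 0% = DMSO wells while the 100% control is not disclosed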
# ADAM10 ctr: counter-screen for ADAM17 exosite inhibitors: inhibitors of human ADAM10. shares compounds with ADAM17 inh. recombinant ADAM10, EDANS/DABCYL FRET peptide cleavage, 3 h. inhibition, % at 6.95 µM. 2,900 tested, 47% active. AID 743256;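 active = mean inhibition over the triplicate runs exceeds the activity threshold set in the earlier primary screen, cut at about 20% in these data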;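 note: 0% = DMSO wells and 100% = marimastat wells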
# ADAM17 confirm: confirmation of inhibitors of human ADAM17; shares compounds with ADAM17 inh; recombinant ADAM17, EDANS/DABCYL QFRET peptide cleavage; inhibition, % at 6.95 µM; 2,900 tested, 65% active; AID 743257;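 active = mean inhibition across replicates above the hit cutoff set in the primary screen, cut at about 8.5% in these data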;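 note: 0% = DMSO wells and 100% = marimastat wells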
# An asterisk follows results filed as active; i = inactive; · = no result shown. An excerpt weighted towards active compounds, which were near 2.5% of everything screened.
SMILES,NR2E3 ag-1,ADAM17 inh,NR2E3 ag-2,GASC-1 inh,KLK7 zymogen act,ADAM10 inh,ADAM10 ctr,ADAM17 confirm
CCc1ccc(OCC(=O)Nc2ccc3c(c2)OCCO3)cc1,4,-2,-4,7,0,9,·,·
CN(c1cccc(NS(=O)(=O)c2ccccc2)c1)S(C)(=O)=O,7,-1,-2,-14,0,3,·,·
Cc1ccc(-n2c(=O)c(C#N)cc3c(=O)n4ccccc4nc32)cc1,3,-232,-20,5,6,i,·,·
CCCC(=O)N1CCC1(C)C(=O)NS(=O)(=O)c1cc2c(cc1C)CCCS2(=O)=O (stereo not drawn),·,-7,-7,·,0,-10,·,·
COc1cc(-c2coc3c(C(=O)NCc4cccc(Cl)c4)cccc23)ccc1O,·,8.6*,-18,·,0,15,27*,13*
COc1c(S(=O)(=O)N2CCN(c3ccc(F)cc3)CC2)ccc(Cl)c1Cl,-1,9.7*,-10,-16,1,16,22*,14*
CCSc1nnc(NC(=O)CN2C(=O)N(C)C3(CCCCC3)C2=O)s1,·,-1,-7,·,-1,0,·,·
O=C(O)c1ccc(N2C(=O)c3ccccc3C2=O)cc1[N+](=O)[O-],·,-1,-5,·,0,-8,·,·
Oc1cccc2ccc(Nc3ccccn3)nc12,-3,50*,-1,10,0,60*,32*,47*
O=S(=O)(CC1NCc2cc(F)ccc21)NC1CCCC1 (stereo not drawn),·,-7,·,·,0,-9,·,·
COc1ccc(-c2cc(C(F)(F)F)n3nc(C(N)=O)cc3n2)cc1,·,-9,19,·,1,-30,·,·
CC(=O)Oc1cc2c(s1)CCN(C(C(=O)C1CC1)c1ccccc1F)C2 (stereo not drawn),·,-6,·,·,1,-22,·,·
O=C(OCCCN1CCC2(CCC(c3ccccc3)CC2)C1=O)c1ccccc1 (stereo not drawn),·,5,·,·,1,7,·,·
CC(C)C[C@H]1CN([C@@H](Cc2ccc(O)cc2)CN2CCC[C@@H]2CN2C(=S)NC[C@@H]2Cc2ccccc2)C(=S)N1CCc1ccccc1,·,8.9*,11,·,0,13,34*,20*
NS(=O)(=O)c1cccc(C(=O)NC2CCSc3ccccc32)c1 (stereo not drawn),4,-6,-3,-3,0,-6,·,·
COc1ccc(CCC(=O)NNC(=O)c2cc(Cl)ccc2OC)cc1,5,8.8*,0,-5,0,-13,8,6
COc1ccc(NC(=O)c2cc3sccc3n2Cc2ccc(F)cc2)cc1OC,2,9.8*,-30,3,5,15,3,7
Cc1csc(NC(=O)[C@@H]2CCCN2C(=O)c2cccs2)n1,1,-3,-30,4,0,-12,·,·
CC(=O)Nc1cc2nc(C)n(Cc3ccccc3[N+](=O)[O-])c2nc1C,2,-5,-19,6,0,1,·,·
CCN(CC)S(=O)(=O)c1ccc(N=Nc2c(C)[nH]n(C(N)=S)c2=O)cc1,-1,12*,-38,5,0,9,8,3
NC(CSC(c1ccccc1)(c1ccccc1)c1cccc2ccccc12)C(=O)O (stereo not drawn),·,·,15,·,·,·,·,·
O=C(C[C@H]1CC[C@@H](NS(=O)(=O)c2ccccc2)[C@@H](CO)O1)NCc1ccc(Cl)c(Cl)c1,·,-1,·,·,1,-1,·,·
CC(=O)Nc1ccc(-c2ccnc3c2CC(C)(C(=O)NCCc2ccccc2)O3)cc1 (stereo not drawn),·,9.5*,-19,·,0,-8,11,7
CSc1nc2ccc(NS(=O)(=O)c3cccc(Cl)c3Cl)cc2s1,3,9.7*,38,-1,1,20,14,10*
CN1/C(=C/C(=O)C2CCC2)Sc2ccccc21,7,12*,-71,10,1,14,8,8
SMILES,NR2E3 ag-1,ADAM17 inh,NR2E3 ag-2,GASC-1 inh,KLK7 zymogen act,ADAM10 inh,ADAM10 ctr,ADAM17 confirm
CCN(CC)C(=O)c1ncn2c1C(=O)N[C@@H](C)C2,·,1,·,·,0,-12,·,·
Cc1cc(C(=O)CCC(=O)N2CCN(c3ccccc3)CC2)c(C)s1,2,-2,-1,1,0,3,·,·
CCCC[C@@H]1C(=O)N2N=Cc3cc(C)c(C)cc3[C@H]2N2N=Cc3cc(C)c(C)cc3[C@@H]12,·,0,·,·,0,-1,·,·
CCCN(CC(=O)Nc1ccccc1OC)C(=O)c1ccc2[nH]c3c(c2c1)CC(C)CC3 (stereo not drawn),2,13*,-20,1,3,8,29*,16*
COc1ccc(S(=O)(=O)N(C)C[C@H]2Oc3ccc(NS(=O)(=O)c4ccccc4)cc3CC(=O)N([C@H](C)CO)C[C@@H]2C)cc1,·,13*,10,3,1,15,-5,-2
Cc1ccccc1CN1CCCCC(NC(=O)c2ccc3ccccc3c2)C1=O (stereo not drawn),·,22*,·,·,0,5,7,8
CCOc1c(OC(C)=O)ccc(/C=C/c2ccc3cccc(OC)c3n2)c1[N+](=O)[O-],-2,9.0*,-22,0,0,16,24*,16*
NNc1nnc2c3cc(F)ccc3n(CCc3ccccc3)c2n1,-3,12*,-9,-11,0,11,-5,1
O=C(/C=C/c1cccc([N+](=O)[O-])c1)NCCSCc1cccc(Cl)c1,0,13*,-4,-8,0,19,22*,12*
N#C/C(=C\c1ccc[nH]1)C(=O)Nc1ccccc1F,·,0,-148,-3,0,-12,·,·
O=C(COc1cccc2ccccc12)Nc1cc(Cl)ccc1C(=O)O,2,13*,45,-35,0,4,7,6
Cc1nc(NC(=O)c2cc3c(s2)CCCCC3)sc1C(=O)N(C)C,6,2,-97,-7,0,3,·,·
COc1ccc(C2C(C#N)=C(N)Nc3onc(C(C)(C)C)c32)c(OC)c1 (stereo not drawn),-3,8.7*,12,7,6,8,7,7
COC(=O)C1=C(C)N(c2cccc(C)c2)C(=O)/C1=C\c1cccs1,1,8.7*,-7,7,0,12,5,5
Cc1c(NC(=O)c2cc3c(s2)-c2ccccc2OC3)cccc1[N+](=O)[O-],-1,-4,-45,19,0,-18,·,·
